Assay results reported in ChEMBL document CHEMBL1151806, “Indolizidine, antiinfective and antiparasitic compounds from Prosopis glandulosa var. glandulosa” (J Nat Prod, 2009).
Converted amounts (≈) assume the structure as drawn. The source made the active and inactive calls. The rule behind the calls is not given here.

How the values were obtained:
Candida albicans [1] = assay: Antimicrobial activity against Candida albicans ATCC 90028 by NCCLS method; assay type: functional, organism-based
How it was run: (§1)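 Samples serially diluted in 20% DMSO/saline, tested in duplicate. Inocula set by OD630: C. albicans RPMI pH 4.5, 1·10^4 CFU/mL; C. neoformans Sabouraud dextrose, 1·10^5; MRSA cation-adjusted Mueller-Hinton pH 7.3, 5·10^5; M. intracellulare 7H9/OADC + 5% Alamar Blue pH 7.3, 2·10^6; A. fumigatus RPMI pH 7.3 + 5% Alamar Blue, 3·10^4.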

Vero [2] = assay: Cytotoxicity against african green monkey Vero cells at 4760 ng/mL; assay type: cell-based, Chlorocebus sabaeus
Leishmania donovani = assay: Antileishmanial activity against Leishmania donovani promastigotes after 48 hrs by alamar blue assay; assay type: functional, organism-based
Cryptococcus neoformans [3] = assay: Antimicrobial activity against Cryptococcus neoformans ATCC 90113 by NCCLS method; assay type: functional, organism-based; how it was run: as §1
Aspergillus fumigatus [4] = assay: Antimicrobial activity against Aspergillus fumigatus ATCC 90906 by alamar blue assay; assay type: functional, organism-based; how it was run: as §1
Plasmodium falciparum [5] = assay: Antimalarial activity after 72 hrs against […] Plasmodium falciparum D6 by pLDH activity; assay type: functional, organism-based; settings: D6, 72 h
How it was run: (§2)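 P. falciparum-infected red cells (2% parasitemia, 2% hematocrit) in RPMI-1640 with 10% human serum and 60 μg/mL amikacin, exposed to serial sample concentrations. Gassed with 90% N2/5% O2/5% CO2, incubated 37 °C for 72 h. Parasite LDH activity read colorimetrically with Malstat reagent.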

[6] = tested on: Mycobacterium intracellulare; assay: Antimicrobial activity against Mycobacterium intracellular ATCC 23068 by alamar blue assay; assay type: functional, organism-based
How it was run: as §1, with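 “3·10^4. Read at 630 nm or 544ex/590em before and after incubation.” for “3·10^4.”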

Plasmodium falciparum [7] = assay: Antimalarial activity after 72 hrs against chloroquine-resistant Plasmodium falciparum W2 by pLDH activity; assay type: functional, organism-based; settings: W2, 72 h; how it was run: as §2
Staphylococcus aureus [8] = assay: Antimicrobial activity against methicillin-resistant Staphylococcus aureus ATCC 43300 by NCCLS method; assay type: functional, organism-based; how it was run: as §1
[9] = Selectivity index, IC50 for african green monkey (Cercopithecus aethiops) Vero cells to IC50 for […]; assay type: functional
How it was run: (§3)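 Selectivity index = IC50 against VERO cells divided by IC50 against P. falciparum (D6 or W2, respectively), each from the corresponding in-house assay.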

[10] = Selectivity index, IC50 for african green monkey (Cercopithecus aethiops) Vero cells to IC50 for chloroquine-sensitive Plasmodium falciparum D6; assay type: functional; how it was run: as §3
Cryptococcus neoformans [11] = assay: Antimicrobial activity against Cryptococcus neoformans ATCC 90113 by NCCLS method in presence of 5% human serum; assay type: functional, organism-based
Aspergillus fumigatus [12] = assay: Antimicrobial activity against Aspergillus fumigatus ATCC 90906 by alamar blue assay in presence of 5% human serum; assay type: functional, organism-based
[13] = tested on: Mycobacterium intracellulare; assay: Antimicrobial activity against Mycobacterium intracellular ATCC 23068 by alamar blue assay in presence of 5% human serum; assay type: functional, organism-based
Staphylococcus aureus [14] = assay: Antimicrobial activity against methicillin-resistant Staphylococcus aureus ATCC 43300 by NCCLS method in presence of 5% human serum; assay type: functional, organism-based
Candida albicans [15] = assay: Antimicrobial activity against Candida albicans ATCC 90028 by NCCLS method in presence of 5% human serum; assay type: functional, organism-based
BT-549 = assay: Cytotoxicity against human BT549 cells after 48 hrs by neutral red assay; assay type: functional, cell-based; settings: BT-549, 48 h
How it was run: (§4)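 Cells seeded at 25,000/well, incubated 24 h, then exposed to samples for 48 h. Viable cells measured by Neutral Red uptake. IC50 from logarithmic plots of growth inhibition vs concentration. Doxorubicin positive control, DMSO vehicle control.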

KB = assay: Cytotoxicity against human KB cells after 48 hrs by neutral red assay; assay type: functional, cell-based; how it was run: as §4
Vero [16] = assay: Cytotoxicity against african green monkey Vero cells after 48 hrs by neutral red assay; assay type: cell-based, Chlorocebus sabaeus; settings: Chlorocebus sabaeus, Vero, 48 h; read-out: IC50; how it was run: as §4
[17] = Toxicity in RBC assessed as hemolysis; assay type: cell-based; settings: Erythrocyte
SK-MEL = assay: Cytotoxicity against human SK-MEL cells after 48 hrs by neutral red assay; assay type: functional, cell-based; how it was run: as §4
SK-OV-3 = assay: Cytotoxicity against human SKOV3 cells after 48 hrs by neutral red assay; assay type: functional, cell-based; settings: SK-OV-3, 48 h; how it was run: as §4
LLC-PK1 = assay: Cytotoxicity against pig LLC-PK1 cells after 48 hrs by neutral red assay; assay type: cell-based, Sus scrofa; settings: Sus scrofa, LLC-PK1, 48 h; read-out: IC50; how it was run: as §4
[18] = Candida albicans, ATCC 90028, read-out: IC50
[19] = Aspergillus fumigatus, ATCC 90906, read-out: IC50

## C[C@H]1N[C@@H](CCCCCCCCCCC2=C[C@@H](CCCCCCCCCC[C@@H]3CC[C@H](O)[C@@H](C)N3)[C@@H]3CCCN3C2)CC[C@H]1O.Cl.Cl
Candida albicans [1]; [18]
  IC50: 7.5 µg/mL
Vero [2]
  IC50: Non-toxic
Leishmania donovani
  IC50: 0.7 µg/mL
  IC90: 1.2 µg/mL
Cryptococcus neoformans [3]
  IC50: 0.85 µg/mL
  MFC: 2.5 µg/mL
  MIC: 1.25 µg/mL
Aspergillus fumigatus [4]; [19]
  IC50: 6.5 µg/mL
Plasmodium falciparum [5]
  IC50: 0.38 µg/mL
[6]
  IC50: 10 µg/mL
Plasmodium falciparum [7]
  IC50: 0.29 µg/mL
Staphylococcus aureus [8]
  IC50: 3 µg/mL
[9]
  Ratio IC50: >16.4
[10]
  Ratio IC50: >12.5

## C[C@@H]1N[C@H](CCCCCCCCCCC2=C[C@@H](CCCCCCCCCC[C@@H]3CC[C@@H](O)[C@H](C)N3)[C@@H]3CCCN3C2)CC[C@H]1O.Cl.Cl
Candida albicans [1]
  IC50: Not Active
Vero [2]
  IC50: Non-toxic
Leishmania donovani
  IC90: 7 µg/mL
Cryptococcus neoformans [3]
  IC50: 2 µg/mL
Aspergillus fumigatus [4]
  IC50: Not Active
Plasmodium falciparum [5]
  IC50: 0.6 µg/mL
[6]
  IC50: 9.5 µg/mL
  MIC: 20 µg/mL
Staphylococcus aureus [8]
  IC50: 3 µg/mL
[9]
  Ratio IC50: >8.5
[10]
  Ratio IC50: >7.9

## C[C@@H]1N[C@H](CCCCCCCCCCC2=C[C@@H](CCCCCCCCCC[C@@H]3CC[C@@H](O)[C@H](C)N3)[C@@H]3CCCN3C2)CC[C@H]1O
Candida albicans [1]
  MFC: inactive
  MIC: inactive
Cryptococcus neoformans [11]
  Activity: Active
Aspergillus fumigatus [12]
  Activity: Active
[13]
  Activity: Active
Aspergillus fumigatus [4]
  MFC: inactive
  MIC: inactive
Staphylococcus aureus [14]
  Activity: Active
[6]
  MBC: inactive
Candida albicans [15]
  Activity: Active

## C[C@H]1N[C@@H](CCCCCCCCCCC2=C[C@@H](CCCCCCCCCC[C@@H]3CC[C@H](O)[C@@H](C)N3)[C@@H]3CCCN3C2)CC[C@H]1O
Candida albicans [1]
  MFC: inactive
  MIC: inactive
Cryptococcus neoformans [11]
  Activity: Active
Aspergillus fumigatus [12]
  Activity: Active
[13]
  Activity: Active
Aspergillus fumigatus [4]
  MFC: inactive
Staphylococcus aureus [14]
  Activity: Active
[6]
  MBC: inactive
  MIC: inactive
Staphylococcus aureus [8]
  MBC: inactive
Candida albicans [15]
  Activity: Active

## C[C@@H]1[C@H](O)[C@@H](C)/C=C/C=C/C=C/C=C/C=C/C=C/C=C/[C@H](O[C@@H]2O[C@H](C)[C@@H](O)[C@H](N)[C@@H]2O)C[C@@H]2O[C@](O)(C[C@@H](O)C[C@@H](O)[C@H](O)CC[C@@H](O)C[C@@H](O)CC(=O)O[C@H]1C)C[C@H](O)[C@H]2C(=O)O [AMPHOTERICIN B]
Candida albicans [1]; Candida albicans, ATCC 90028
  MIC: 0.63 µg/mL (≈ 0.682 µM)
Candida albicans [1]; [18]
  IC50: 0.35 µg/mL (≈ 0.379 µM)
BT-549
  IC50: 5.5 µg/mL (≈ 5.95 µM)
KB
  IC50: > 25 µg/mL
Vero [16]
  IC50: 7.5 µg/mL (≈ 8.12 µM)
[17]
  IC50: 3.9 µg/mL (≈ 4.22 µM)
Cryptococcus neoformans [3]
  IC50: 0.45 µg/mL (≈ 0.487 µM)
Aspergillus fumigatus [4]; Aspergillus fumigatus, ATCC 90906
  MIC: 0.63 µg/mL (≈ 0.682 µM)
Aspergillus fumigatus [4]; [19]
  IC50: 0.4 µg/mL (≈ 0.433 µM)
SK-MEL
  IC50: 5 µg/mL (≈ 5.41 µM)
SK-OV-3
  IC50: > 25 µg/mL

## C[C@@H]1CC[C@H]2[C@@H](C)C(=O)O[C@@H]3O[C@@]4(C)CC[C@@H]1[C@]32OO4 [ARTEMISININ]
Vero [2]
  IC50: Non-toxic
Vero [16]
  IC50: > 4.76 µg/mL
Plasmodium falciparum [5]
  IC50: 0.016 µg/mL (≈ 0.0567 µM)
LLC-PK1
  IC50: 0.6 µg/mL (≈ 2.13 µM)

## CCN(CC)CCCC(C)Nc1ccnc2cc(Cl)ccc12 (configuration not stated) [CHLOROQUINE]
Vero [2]
  IC50: Non-toxic
